# Results from ChEMBL document CHEMBL5653606 (J Pharmacol Exp Ther, 2011).
# The source made the active and inactive calls.
# Assays:
# [1] = system: Mus musculus; assay: Antinociceptive activity in C57BL6/J mouse assessed as thermal tail immersion at 1 to 10 mg/kg, po administered for 4 hrs; type: functional, organism-based; conditions: dose 1-10 mg/kg
# Method in brief: (§1)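 Male C57BL/6J mice, 7 weeks old, n = 8/group, dosed orally at 1 or 10 mg/kg in PEG 300 (4 ml/kg). Tetrad tested 4 h postdose: locomotor activity, tail-immersion thermal nociception, catalepsy (assessed 60 s), body temperature. Means ± S.E.M. versus vehicle.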
# [2] = Brain concentration in rat at 1 mg/kg, po administered for 4 hrs by LC/MS analysis; type: ADME, organism-based; conditions: read-out: Ct
# Method in brief: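 Rats dosed orally at 1 mg/kg. Plasma and brain concentrations measured at 1, 2, 4, 8 and 24 h.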
# [3] = system: Mus musculus; assay: Antinociceptive activity in C57BL6/J mouse assessed as effect in body temperature at 1 to 10 mg/kg, po administered for 4 hrs; type: functional, organism-based; conditions: dose 1-10 mg/kg; method in brief: as §1
# [4] = system: Rattus norvegicus; assay: Antihyperalgesic activity in MIA induced Sprague-Dawley rat assessed as increased joint compression thresholds at 0.3 mg/kg, po administered once daily for 3 consecutive days and measured after 2 to 4 hrs; type: functional, organism-based; conditions: time 3.0 day
# Method in brief: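 Male Sprague-Dawley rats (220–270 g), isoflurane-anesthetized, given 2 mg MIA in 0.9% saline (50 μl) intra-articular into the knee. From day 14, oral dosing at 10 ml/kg once daily for 3 days in 4% 2-hydroxypropyl-β-cyclodextrin/1% ethanol in 0.01 M HCl. Celecoxib 30 mg/kg in 0.5% methylcellulose twice daily. Joint compression threshold by digital Randall-Selitto at 2 and 4 h postdose on days 1 and 3; n = 10/group.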
# [5] = target: T1, Fatty-acid amide hydrolase 1 (Homo sapiens, UniProt O00519); assay: Inhibition of human FAAH assessed as kinact/Ki ratio incubated for 30 min in presence of glutamate dehydrogenase by 384-well format microplate reader assay
# T1 sequence (O00519 whole entry): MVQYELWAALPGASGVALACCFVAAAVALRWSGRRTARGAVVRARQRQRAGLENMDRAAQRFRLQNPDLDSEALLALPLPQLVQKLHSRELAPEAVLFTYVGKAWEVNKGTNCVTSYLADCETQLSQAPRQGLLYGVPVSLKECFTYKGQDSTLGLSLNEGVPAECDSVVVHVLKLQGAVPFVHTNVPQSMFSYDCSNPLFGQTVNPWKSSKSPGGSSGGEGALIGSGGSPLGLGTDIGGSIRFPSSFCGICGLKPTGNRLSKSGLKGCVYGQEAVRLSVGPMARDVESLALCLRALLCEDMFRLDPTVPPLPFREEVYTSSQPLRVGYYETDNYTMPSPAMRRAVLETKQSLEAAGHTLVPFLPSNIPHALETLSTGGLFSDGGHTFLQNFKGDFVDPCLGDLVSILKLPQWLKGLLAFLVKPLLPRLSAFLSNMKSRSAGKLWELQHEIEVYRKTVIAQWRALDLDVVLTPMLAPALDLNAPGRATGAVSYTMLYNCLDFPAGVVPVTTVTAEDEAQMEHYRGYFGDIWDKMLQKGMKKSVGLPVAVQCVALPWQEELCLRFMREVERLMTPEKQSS
# [6] = target: T2, Fatty-acid amide hydrolase 1 (Mus musculus) (UniProt O08914); assay: Inhibition of FAAH in mouse brain at 100 uM in presence of FP-rhodamine by competitive activity-based protein profiling method; type: tissue-based
# T2 sequence (whole entry): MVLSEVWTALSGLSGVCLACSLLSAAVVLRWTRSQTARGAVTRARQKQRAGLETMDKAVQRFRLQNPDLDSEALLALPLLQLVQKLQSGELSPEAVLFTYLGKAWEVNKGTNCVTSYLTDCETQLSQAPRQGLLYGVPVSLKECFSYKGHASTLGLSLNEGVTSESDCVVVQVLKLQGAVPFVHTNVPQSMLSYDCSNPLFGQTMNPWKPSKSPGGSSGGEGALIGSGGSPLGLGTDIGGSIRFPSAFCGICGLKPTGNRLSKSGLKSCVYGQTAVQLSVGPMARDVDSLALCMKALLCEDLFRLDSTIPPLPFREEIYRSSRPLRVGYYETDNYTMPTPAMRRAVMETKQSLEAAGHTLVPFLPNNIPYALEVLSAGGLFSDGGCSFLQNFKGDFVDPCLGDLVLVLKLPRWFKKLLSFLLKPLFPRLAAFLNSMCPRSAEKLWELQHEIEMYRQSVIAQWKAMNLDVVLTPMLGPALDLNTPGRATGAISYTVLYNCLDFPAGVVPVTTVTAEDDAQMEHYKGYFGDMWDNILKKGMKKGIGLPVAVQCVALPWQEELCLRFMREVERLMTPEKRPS
# Method in brief: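 Competitive ABPP on human and mouse brain, liver and heart proteomes (membrane and soluble fractions), exposed to compound at 10 or 100 μM or to DMSO. Serine hydrolases were then labeled with FP-rhodamine. Gels were read by fluorescence scanning, and loss of band labeling (FAAH or other hydrolases by kDa) was judged.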
# [7] = Ratio of drug concentration in rat brain to plasma at 1 mg/kg, po administered for 4 hrs by LC/MS analysis; type: ADME, organism-based; conditions: brain and plasma
# Method in brief: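 Male Sprague-Dawley rats received a single oral dose of 1 mg/kg. Plasma (ng/ml) and brain (ng/g tissue) drug levels were measured at 1, 2, 4, 8 and 24 h after dosing.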
# [8] = Plasma concentration in rat at 5 mg/kg, po by LC/MS analysis; type: ADME, organism-based; conditions: in vivo
# [9] = system: Mus musculus; assay: In vivo inhibition of rhodamine-azide tagged FAAH expressed in mouse brain at 1 mg/kg, po by CC-ABPP method based in-gel fluorescence scanning analysis; type: functional, organism-based
# [10] = Brain concentration in CFA induced Sprague-Dawley rat at 0.1 mg/kg, po by LC/MS analysis; type: ADME, organism-based; conditions: in vivo, read-out: Ct
# [11] = target: T3, Fatty-acid amide hydrolase 1 (Rattus norvegicus) (UniProt P97612); assay: In vivo inhibition of FAAH in CFA induced Sprague-Dawley rat plasma assessed as elevation of OEA level at 1 mg/kg, po measured for 1 to 24 hrs; type: functional, organism-based; conditions: time 1-24 hrs
# T3 sequence (whole entry): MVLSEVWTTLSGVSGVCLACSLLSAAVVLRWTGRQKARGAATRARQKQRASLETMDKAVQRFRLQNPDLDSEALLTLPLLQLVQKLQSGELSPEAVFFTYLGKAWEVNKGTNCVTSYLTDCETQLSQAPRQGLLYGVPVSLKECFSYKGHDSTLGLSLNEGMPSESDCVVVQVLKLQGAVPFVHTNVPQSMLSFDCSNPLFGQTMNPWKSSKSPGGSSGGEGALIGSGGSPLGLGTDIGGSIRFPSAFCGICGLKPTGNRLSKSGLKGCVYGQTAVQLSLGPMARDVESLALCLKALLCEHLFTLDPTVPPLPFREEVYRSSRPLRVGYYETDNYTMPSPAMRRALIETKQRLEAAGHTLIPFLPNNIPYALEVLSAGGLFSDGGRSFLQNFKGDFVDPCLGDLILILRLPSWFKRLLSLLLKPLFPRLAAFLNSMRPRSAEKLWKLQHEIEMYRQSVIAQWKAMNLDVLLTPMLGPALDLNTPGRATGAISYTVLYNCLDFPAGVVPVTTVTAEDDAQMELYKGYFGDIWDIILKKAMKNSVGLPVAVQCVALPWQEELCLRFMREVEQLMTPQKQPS
smiles,measurement,setting,value
O=C(Nc1cccnn1)N1CCC(=Cc2cccc(Oc3ccc(C(F)(F)F)cn3)c2)CC1,Activity,[1],Toxic
same,concentration at 4 h,[2],870 nM
same,Activity,[3],Non-Toxic
same,Activity,[4],Active
same,IC50,[5],10.7 nM
same,inhibition,[6],Active
same,Kp at 4 h,[7],1.6
same,concentration,[8],2800 nM
same,inhibition,[9],Active
same,concentration,[10],38.9 nM
same,inhibition,[11],Active
